Measured values published in ChEMBL document CHEMBL1127659, “In vitro and in vivo activities of reduced-size antagonists of luteinizing hormone-releasing hormone” (J Med Chem, 1994).
Converted amounts (≈) assume the structure as drawn. Where a SMILES comes first, the peptide text is derived from it. [ ]: non-standard residue; d: D form. The star is where a group is joined. Propanoyl(3-(4-F-phenyl)) = O=C(CCc1ccc(F)cc1)*; Propanoyl(3-(4-Cl-Ph)) = O=C(CCc1ccc(Cl)cc1)*; dPhe(4-Cl) = N[C@H](Cc1ccc(Cl)cc1)C(=O)O; Desaminotyrosyl = O=C(CCc1ccc(O)cc1)*; d1Nal = N[C@H](Cc1cccc2ccccc12)C(=O)O; d2Nal = N[C@H](Cc1ccc2ccccc2c1)C(=O)O; Lys(iPr) = CC(C)NCCCC[C@H](N)C(=O)O; NMeY = CN[C@@H](Cc1ccc(O)cc1)C(=O)O; d3Pal = N[C@H](Cc1cccnc1)C(=O)O; Nicotinoyl = O=C(c1cccnc1)*; X1 = O=C(Cc1ccc(O)cc1)*

Columns and labels:
[1] = species on record: Rattus norvegicus; experiment: In vitro antagonistic potency against release of luteinizing hormone (LH) from cultured rat pituitary cells.; assay type: functional; conditions: Pituitary gland cell, read-out: pA2 (converted)
Outline: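 Cultured rat pituitary cells, agonist-stimulated LH release. pA2 is the negative log of the antagonist concentration that makes a 2-fold higher agonist concentration necessary to release LH. Compounds tested as TFA salts.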

[2] = species on record: Rattus norvegicus; experiment: Percentage suppression of the LH in castrated rat after 2 hr of doing
[3] = species on record: Rattus norvegicus; experiment: Effective dose required for maximal release of histamine from rat peritoneal mast cells; assay type: functional; conditions: read-out: ED50 (the source's name)
Outline: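 Rat peritoneal mast cells; histamine release measured. ED50 is the antagonist dose giving 50% of maximal histamine release, in micrograms per milliliter. All compounds tested as TFA salts.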

EC50 [3] | Compound | Kb [1] | Supression [2]
– | CCNC(=O)[C@@H]1CCCN1C(=O)[C@H](CCCN=C(N)N)NC(=O)[C@H](CC(C)C)NC(=O)[C@@H](Cc1c[nH]c2ccccc12)NC(=O)[C@H](Cc1ccc(O)cc1)NC(=O)[C@H](CO)NC(=O)[C@@H](Cc1c[nH]c2ccccc12)NC(=O)CCc1ccc(F)cc1 [listing 1 of 2 here] | 0.0389 nM | –
– | CCNC(=O)[C@@H]1CCCN1C(=O)[C@H](CCCN=C(N)N)NC(=O)[C@H](CC(C)C)NC(=O)[C@@H](Cc1c[nH]c2ccccc12)NC(=O)[C@H](Cc1ccc(O)cc1)NC(=O)[C@H](CO)NC(=O)[C@@H](Cc1c[nH]c2ccccc12)NC(=O)CCc1ccc(F)cc1 [listing 2 of 2 here] | – | 88%
– | CCNC(=O)[C@@H]1CCCN1C(=O)[C@H](CCCN=C(N)N)NC(=O)[C@H](CC(C)C)NC(=O)[C@@H](Cc1ccc(O)cc1)NC(=O)[C@H](Cc1ccc(O)cc1)NC(=O)[C@H](CO)NC(=O)[C@@H](Cc1c[nH]c2ccccc12)NC(=O)CCc1ccc(F)cc1 | 0.0316 nM | –
< 0.1 µg/mL | CCNC(=O)[C@@H]1CCCN1C(=O)[C@H](CCCN=C(N)N)NC(=O)[C@H](CC(C)C)NC(=O)[C@@H](CCCCNC(=O)c1cccnc1)NC(=O)[C@H](Cc1ccc(O)cc1)N(C)C(=O)[C@H](CO)NC(=O)[C@@H](Cc1c[nH]c2ccccc12)NC(=O)CCc1ccc(F)cc1 | – | 90%
– | CCNC(=O)[C@@H]1CCCN1C(=O)[C@H](CCCN=C(N)N)NC(=O)[C@H](CC(C)C)NC(=O)[C@@H](Cc1c[nH]c2ccccc12)NC(=O)[C@H](Cc1ccc(O)cc1)NC(=O)[C@H](CO)NC(=O)[C@@H](Cc1c[nH]c2ccccc12)NC(=O)CCc1ccc(F)cc1F | 0.0141 nM | –
– | CCNC(=O)[C@@H]1CCCN1C(=O)[C@H](CCCN=C(N)N)NC(=O)[C@H](CC(C)C)NC(=O)[C@@H](Cc1c[nH]c2ccccc12)NC(=O)[C@H](Cc1ccc(O)cc1)NC(=O)[C@H](CO)NC(=O)[C@@H](Cc1ccc(O)cc1)NC(=O)CCc1ccc(F)cc1 | 0.219 nM | –
– | CCNC(=O)[C@@H]1CCCN1C(=O)[C@H](CCCN=C(N)N)NC(=O)[C@H](CC(C)C)NC(=O)[C@@H](Cc1c[nH]c2ccccc12)NC(=O)[C@H](Cc1ccc(O)cc1)NC(=O)[C@H](CO)NC(=O)[C@H](Cc1c[nH]c2ccccc12)NC(=O)CCc1ccc(F)cc1 | 0.589 nM | –
– | CCNC(=O)[C@@H]1CCCN1C(=O)[C@H](CCCCNC(C)C)NC(=O)[C@H](CC(C)C)NC(=O)[C@@H](CCCCNC(=O)c1cccnc1)NC(=O)[C@H](Cc1ccc(O)cc1)N(C)C(=O)[C@H](CO)NC(=O)[C@@H](Cc1cccc2ccccc12)NC(=O)CCc1ccc(F)cc1 | 0.00372 nM | –
– | CCNC(=O)[C@@H]1CCCN1C(=O)[C@H](CCCN=C(N)N)NC(=O)[C@H](CC(C)C)NC(=O)[C@@H](Cc1c[nH]c2ccccc12)NC(=O)[C@H](Cc1ccc(O)cc1)NC(=O)[C@@H]1CCCN1C(=O)[C@@H](Cc1c[nH]c2ccccc12)NC(=O)CCc1ccc(F)cc1 | 21.4 nM | –
– | CCNC(=O)[C@@H]1CCCN1C(=O)[C@H](CCCN=C(N)N)NC(=O)[C@H](CC(C)C)NC(=O)[C@@H](Cc1c[nH]c2ccccc12)NC(=O)[C@H](Cc1ccc(O)cc1)N(C)C(=O)[C@H](CO)NC(=O)[C@@H](Cc1c[nH]c2ccccc12)NC(=O)CCc1ccc(F)cc1 | 0.00708 nM | –
10 µg/mL (≈ 6.51 µM) | CC(=O)N[C@H](Cc1ccc2ccccc2c1)C(=O)N[C@H](Cc1ccc(Cl)cc1)C(=O)N[C@H](Cc1cccnc1)C(=O)N[C@@H](CO)C(=O)N(C)[C@@H](Cc1ccc(O)cc1)C(=O)N[C@H](CCCCNC(=O)c1cccnc1)C(=O)N[C@@H](CC(C)C)C(=O)N[C@@H](CCCCNC(C)C)C(=O)N1CCC[C@H]1C(=O)N[C@H](C)C(N)=O (Ac-[d2Nal][dPhe(4-Cl)][d3Pal]S[NMeY][dK](Nicotinoyl)L[Lys(iPr)]P[dA]-NH2) | – | –
– | CCNC(=O)[C@@H]1CCCN1C(=O)[C@H](CCCN=C(N)N)NC(=O)[C@H](CC(C)C)NC(=O)[C@@H](Cc1c[nH]c2ccccc12)NC(=O)[C@H](Cc1ccc(O)cc1)NC(=O)[C@H](CO)NC(=O)[C@H](Cc1c[nH]c2ccccc12)NC(=O)CCc1ccc(O)cc1 (Desaminotyrosyl-WSY[dW]LRP-NHEt) | 15.5 nM | –
– | CCNC(=O)[C@@H]1CCCN1C(=O)[C@H](CCCN=C(N)N)NC(=O)[C@H](CC(C)C)NC(=O)[C@@H](Cc1c[nH]c2ccccc12)NC(=O)[C@H](Cc1ccc(O)cc1)NC(=O)[C@H](CO)NC(=O)[C@H](Cc1c[nH]c2ccccc12)NC(=O)Cc1ccc(O)cc1 (X1-WSY[dW]LRP-NHEt) | 44.7 nM | –
– | CCNC(=O)[C@@H]1CCCN1C(=O)[C@H](CCCN=C(N)N)NC(=O)[C@H](CC(C)C)NC(=O)[C@@H](Cc1c[nH]c2ccccc12)NC(=O)[C@H](Cc1ccc(O)cc1)NC(=O)[C@H](CO)NC(=O)[C@H](Cc1ccc(O)cc1)NC(=O)CCc1ccc(Cl)cc1 ({Propanoyl(3-(4-Cl-Ph))}-YSY[dW]LRP-NHEt) | 0.851 nM | –
– | CCNC(=O)[C@@H]1CCCN1C(=O)[C@H](CCCN=C(N)N)NC(=O)[C@H](CC(C)C)NC(=O)[C@@H](Cc1c[nH]c2ccccc12)NC(=O)[C@H](Cc1ccc(O)cc1)NC(=O)[C@H](CO)NC(=O)[C@@H](Cc1ccc(O)cc1)NC(=O)CCc1ccc(Cl)cc1 ({Propanoyl(3-(4-Cl-Ph))}-[dY]SY[dW]LRP-NHEt) | 0.0832 nM | –
– | CC(C)C[C@H](NC(=O)[C@@H](CCCCNC(=O)c1cccnc1)NC(=O)[C@H](Cc1ccc(O)cc1)N(C)C(=O)[C@H](CO)NC(=O)[C@@H](Cc1cccc2ccccc12)NC(=O)CCc1ccc(F)cc1)C(=O)N[C@@H](CCCCNC(C)C)C(=O)N1CCC[C@H]1C(=O)N[C@H](C)C(N)=O ({Propanoyl(3-(4-F-phenyl))}-[d1Nal]S[NMeY][dK](Nicotinoyl)L[Lys(iPr)]P[dA]-NH2) [listing 1 of 2 here] | 0.00741 nM | –
10.3 µg/mL (≈ 7.84 µM) | CC(C)C[C@H](NC(=O)[C@@H](CCCCNC(=O)c1cccnc1)NC(=O)[C@H](Cc1ccc(O)cc1)N(C)C(=O)[C@H](CO)NC(=O)[C@@H](Cc1cccc2ccccc12)NC(=O)CCc1ccc(F)cc1)C(=O)N[C@@H](CCCCNC(C)C)C(=O)N1CCC[C@H]1C(=O)N[C@H](C)C(N)=O ({Propanoyl(3-(4-F-phenyl))}-[d1Nal]S[NMeY][dK](Nicotinoyl)L[Lys(iPr)]P[dA]-NH2) [listing 2 of 2 here] | – | –
